Laboratory results taken from ChEMBL document CHEMBL1146339, “Improved quantitative structure-activity relationship models to predict antioxidant activity of flavonoids in chemical, enzymatic, and cellular systems” (Bioorg Med Chem, 2007).
The source made the active and inactive calls. The rule behind the calls is not given here.

Assays:
Assay type in all cases: functional
[1] = Antioxidant activity in BALB/c mouse BM cells assessed as inhibition of ROS production; details: Bone marrow cell
In short: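 Whole bone marrow cells flushed from tibias and femurs with phenol red-free HBSS pH 7.4, strained through 70 µm, 1 × 10^6 cells/mL. L-012 (40 µM final) and horseradish peroxidase (8 µg/ml final) added; cells mixed with compound from DMSO stock (1% DMSO final). Luminescence read 60 min every 2 min at 37°C; area under curve gives total signal; IC25 from % inhibition versus log concentration, 5–7 concentrations.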

[2] = Antioxidant activity assessed as inhibition of superoxide production by xanthine/xanthine oxidase method
In short: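 Superoxide generated from 500 µM xanthine with 3.75 mU/mL xanthine oxidase in 0.1 M phosphate buffer pH 7.5, detected as reduction of 500 µM NBT to monoformazan at 560 nm, 25°C, as rate of absorbance change. IC25 from rate versus log concentration, 5–7 concentrations, top concentration 50 µM.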

[3] = test system: Radical scavenging activity; test: Antioxidant activity assessed as DPPH radical scavenging activity after 20 min
In short: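 Percent antiradical activity = (1 − sample/blank absorbance)×100; IC25 from logarithmic regression over 5–6 concentrations; highest concentration tested 400 µM.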

Structure (SMILES) | IC25 [1] | Activity [2] | Activity [3] | IC25 [2] | IC25 [3]
COc1ccc(-c2coc3cc(O)cc(O)c3c2=O)cc1 [BIOCHANIN] | 33 µM | inactive | inactive |  | 
C[C@@H]1O[C@@H](O[C@H]2[C@H](Oc3cc(O)c4c(=O)cc(-c5ccc(O)cc5)oc4c3)O[C@H](CO)[C@@H](O)[C@@H]2O)[C@H](O)[C@H](O)[C@H]1O [RHOIFOLIN] | 201 µM |  |  | 7.2 µM | 
O=c1cc(-c2ccc(O)cc2)oc2cc(O)cc(O)c12 [APIGENIN] | 113 µM | inactive | inactive |  | 
O=c1c(O)c(-c2ccc(O)cc2)oc2ccc(O)cc12 |  |  |  |  | 4.5 µM
COc1ccc2c(=O)cc(-c3ccccc3)oc2c1O | 3.1 µM | inactive | inactive |  | 
O=c1c(O)c(-c2ccc(O)c(O)c2)oc2ccccc12 | 1.75 µM |  |  | 0.68 µM | 0.7 µM
O=c1cc(-c2ccccc2O)oc2cc(O)cc(O)c12 | 5.7 µM | inactive | inactive |  | 
COc1c(-c2ccccc2)oc2cc(O)ccc2c1=O | 1050 µM | inactive | inactive |  | 
O=c1cc(-c2cccc(O)c2)oc2c(O)c(O)ccc12 | 0.8 µM |  |  | 2.4 µM | 2.7 µM
O=c1c(O)c(-c2ccc(O)c(O)c2)oc2cc(O)ccc12 [FISETIN] | 31 µM |  |  | 2.7 µM | 7.9 µM
COc1cc(-c2cc(=O)c3ccccc3o2)ccc1O | 14.5 µM | inactive | inactive |  | 
O=c1c(O)c(-c2ccccc2)oc2cc(O)cc(O)c12 [GALANGIN] | 4.3 µM | inactive |  |  | 86.4 µM
O=c1cc(-c2ccc(O)c(O)c2)oc2cc(O)cc(O)c12 [LUTEOLIN] | 13.7 µM |  |  | 6.9 µM | 12.1 µM
COc1ccccc1-c1oc2ccccc2c(=O)c1O | 49 µM |  | inactive |  | 
O=c1c(O)c(-c2ccc(O)cc2)oc2cc(O)ccc12 [RESOKAEMPFEROL] | 23 µM |  |  | 48 µM | 4.1 µM
CN1CCc2cccc3c2[C@H]1Cc1ccc(O)c(O)c1-3 [APOMORPHINE] |  |  |  | 16.2 µM | 
COc1cccc2oc(-c3ccc(O)cc3)cc(=O)c12 | 1270 µM | inactive | inactive |  | 
O=c1cc(-c2ccccc2)oc2cc(O)cc(O)c12 [CHRYSIN] | 4480 µM | inactive | inactive |  | 
O=C(CCc1ccc(O)cc1)c1c(O)cc(O)cc1O [PHLORETIN] | 300 µM | inactive | inactive |  | 
COc1cc([C@@H]2Oc3cc([C@@H]4Oc5cc(O)cc(O)c5C(=O)[C@H]4O)ccc3O[C@H]2CO)ccc1O | 140 µM |  |  | 7.7 µM | 61.4 µM

Structure (SMILES) | IC25 [1] | Activity [2] | Activity [3] | IC25 [2] | IC25 [3]
O=c1cc(-c2ccc(O)c(O)c2)oc2cccc(O)c12 |  |  |  |  | 1.5 µM
O=c1cc(-c2cccc(O)c2O)oc2ccccc12 |  |  |  |  | 0.5 µM
O=C1CC(c2ccccc2O)Oc2ccccc21 (stereo not given) [2'-HYDROXY-FLAVANONE] | 5620 µM | inactive | inactive |  | 
O=C1C[C@@H](c2ccc(O)cc2)Oc2cc(O)cc(O)c21 [NARINGENIN] | 551 µM | inactive | inactive |  | 
C[C@@H]1O[C@@H](OC[C@H]2O[C@@H](Oc3c(-c4ccc(O)c(O)c4)oc4cc(O)cc(O)c4c3=O)[C@H](O)[C@@H](O)[C@@H]2O)[C@H](O)[C@H](O)[C@H]1O |  |  |  | 4.5 µM | 12.2 µM
O=c1cc(-c2ccccc2)oc2cc(O)c(O)c(O)c12 [BAICALEIN] | 10.4 µM |  |  | 2.6 µM | 1.5 µM
COc1ccc(C2CC(=O)c3c(O)cc(O[C@@H]4O[C@H](CO[C@@H]5O[C@@H](C)[C@H](O)[C@@H](O)[C@H]5O)[C@@H](O)[C@H](O)[C@H]4O)cc3O2)cc1O (stereo not given in full) |  | inactive | inactive |  | 
COc1cc(O)c2c(=O)cc(-c3ccccc3)oc2c1 [TECHTOCHRYSIN] | 160 µM | inactive | inactive |  | 
O=C1CC(c2ccc(O)cc2)Oc2ccccc21 (stereo not given) [4'-HYDROXY-FLAVANONE] | 3300 µM | inactive | inactive |  | 
O=c1c(O)c(-c2cc(O)c(O)c(O)c2)oc2cc(O)cc(O)c12 [MYRICETIN] | 5.2 µM |  |  | 6.8 µM | 41.8 µM
COc1ccc([C@@H]2CC(=O)c3c(O)cc(O)cc3O2)cc1O [HESPERETIN] | 647 µM | inactive |  |  | 83 µM
COc1ccc(-c2cc(=O)c3c(O)cc(O[C@@H]4O[C@H](CO[C@@H]5O[C@@H](C)[C@H](O)[C@@H](O)[C@H]5O)[C@@H](O)[C@H](O)[C@H]4O)cc3o2)cc1O |  | inactive | inactive |  | 
Oc1cc(O)c2c(c1)O[C@H](c1ccc(O)c(O)c1)[C@@H](O)C2 [CIANIDANOL] | 168 µM |  |  | 45.8 µM | 33.3 µM
O=c1c(O)c(-c2ccc(O)cc2)oc2cc(O)cc(O)c12 [KAEMPFEROL] | 4 µM | inactive |  |  | 22.6 µM
Oc1ccc(/C=C/c2cc(O)cc(O)c2)cc1 [RESVERATROL] | 70 µM | inactive |  |  | 349 µM
COc1ccc(-c2oc3ccc(C)cc3c(=O)c2O)cc1OC |  |  |  |  | 89 µM
O=c1cc(-c2ccccc2O)oc2c(O)c(O)ccc12 | 0.52 µM |  |  | 1.2 µM | 2.1 µM
O=c1c(O)c(-c2ccc(O)c(O)c2)oc2cc(O)cc(O)c12 [QUERCETIN] | 3.5 µM |  |  | 3 µM | 8.1 µM
COc1c(-c2ccc(O)c(O)c2)oc2cc(O)cc(O)c2c1=O [3-O-METHYLQUERCETIN] | 58 µM |  |  | 3.6 µM | 5.9 µM
COc1ccc(-c2cc(=O)c3c(O)cc(O)cc3o2)cc1 [ACACETIN] | 1180 µM |  | inactive | 16.3 µM | 
